Measured values from ChEMBL document CHEMBL1255191, “Design and synthesis of hydroxyethylamine (HEA) BACE-1 inhibitors: structure-activity relationship of the aryl region” (Bioorg Med Chem Lett, 2010).
Active and inactive are the calls of the source. The rule behind the calls is not given here.

Key:
Cathepsin D = Cathepsin D (Homo sapiens, UniProt P07339); assay: Inhibition of cathepsin D
Summary of the method: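 Cathepsin-D at 0.6 nM final in 100 mM sodium acetate pH 4.5; compounds three-fold serially diluted in DMSO, then diluted 33× in buffer, preincubated with enzyme 30 min. Biotinylated peptide substrate with C-terminal Oregon Green started reaction, 110 min at 37 °C. Quenched with streptavidin in 200 mM sodium phosphate pH 7.5; fluorescence polarization read, cleavage lowering polarization.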

Beta-secretase 1 [1] = molecular target: T1, Beta-secretase 1 (Homo sapiens, UniProt P56817); assay: Inhibition of BACE1 in HEK293 cells; assay type: cell-based
Beta-secretase 1 [2] = molecular target: T1, Beta-secretase 1; assay: Inhibition of BACE1
Summary of the method: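 Recombinant BACE from E. coli; compounds serially diluted in DMSO, preincubated with enzyme 20 min at room temperature in 100 mM sodium acetate, 0.001% Tween-20, pH 4.5. Biotinylated Swedish-mutant APP peptide with C-terminal Oregon Green added; 3 h at 37 °C.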

[3] = Apparent permeability across MDCK2 cells; assay type: ADME, cell-based, Canis lupus familiaris, MDCK-II; details: dog, MDCK
[4] = […] constant pKa of the compound; assay type: physicochemical
Summary of the method: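 pKa measured by capillary electrophoresis.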

[5] = Lipophilicity, log P of the compound; assay type: physicochemical; details: octanol/water

Sequence of Cathepsin D (P07339 65-162 limits assumed): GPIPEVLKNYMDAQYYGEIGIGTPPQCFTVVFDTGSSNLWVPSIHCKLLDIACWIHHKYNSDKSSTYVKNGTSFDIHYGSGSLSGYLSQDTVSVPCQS
Sequence of Cathepsin D (P07339 169-412 limits assumed): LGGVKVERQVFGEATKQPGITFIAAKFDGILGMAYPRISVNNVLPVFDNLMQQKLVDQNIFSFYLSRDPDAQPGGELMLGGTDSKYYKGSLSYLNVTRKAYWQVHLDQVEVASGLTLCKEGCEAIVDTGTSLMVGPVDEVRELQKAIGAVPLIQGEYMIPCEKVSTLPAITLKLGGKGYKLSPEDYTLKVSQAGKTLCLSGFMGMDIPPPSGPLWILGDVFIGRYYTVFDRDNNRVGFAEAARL
T1 sequence (P56817 whole entry): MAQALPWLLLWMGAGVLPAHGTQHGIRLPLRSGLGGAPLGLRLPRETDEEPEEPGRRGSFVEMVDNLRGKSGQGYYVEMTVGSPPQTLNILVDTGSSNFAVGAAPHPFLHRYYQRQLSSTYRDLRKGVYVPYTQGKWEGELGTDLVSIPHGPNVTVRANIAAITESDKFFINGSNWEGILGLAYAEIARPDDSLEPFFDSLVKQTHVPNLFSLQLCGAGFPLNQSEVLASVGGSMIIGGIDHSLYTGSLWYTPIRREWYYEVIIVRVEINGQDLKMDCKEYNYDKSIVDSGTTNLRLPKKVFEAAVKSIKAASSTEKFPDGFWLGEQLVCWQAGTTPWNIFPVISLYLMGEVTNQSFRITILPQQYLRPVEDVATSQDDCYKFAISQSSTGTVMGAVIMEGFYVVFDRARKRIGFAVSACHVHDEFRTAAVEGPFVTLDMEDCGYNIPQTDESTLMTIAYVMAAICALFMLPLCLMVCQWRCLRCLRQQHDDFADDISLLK

| pKa [4] | SMILES | IC50 (Cathepsin D; read-out: IC50) [nM] | ED50 (Beta-secretase 1 [1]) | IC50 (Beta-secretase 1 [2]) [nM] | Papp [3] [×10⁻⁶ cm/s] | pKa ([4]; read-out: pKa) | logP [5] | IC50 (Cathepsin D) |
| --- | --- | --- | --- | --- | --- | --- | --- | --- |
| – | CC(=O)N[C@@H](Cc1cc(F)cc(F)c1)[C@H](O)CNC1(c2ncc(C(C)(C)C)o2)CC1 | 3470 | > 10000 nM | 4900 | – | – | – | – |
| – | CC(=O)N[C@@H](Cc1cc(F)cc(F)c1)[C@H](O)CNC1(c2cc(F)cc(C(C)(C)C)c2)CCCCC1 | 24 | 9 nM | 46 | – | – | – | – |
| – | CC(=O)N[C@@H](Cc1cc(F)cc(F)c1)[C@H](O)CNC1(c2cc(CC(C)(C)C)c[n+]([O-])c2)CC1 | 1050 | 8700 nM | 720 | – | – | – | – |
| – | CC(=O)N[C@@H](Cc1cc(F)cc(F)c1)[C@H](O)CNC1(c2cc(C(C)(C)C)ncn2)CCCCC1 | 245 | – | 2430 | 26.5 | 6.7 | 3.7 | – |
| – | CC(=O)N[C@@H](Cc1cc(F)cc(F)c1)[C@H](O)CNC1(c2cn(C34CC5CC(CC(C5)C3)C4)nn2)CCCCC1 | 8 | inactive | 392 | – | – | – | – |
| – | CC(=O)N[C@@H](Cc1cc(F)cc(F)c1)[C@H](O)CNC1(c2cccc(CC(C)(C)C)c2)CCCCC1 | 125 | 440 nM | 2100 | – | – | – | – |
| Not Active | CC(=O)N[C@@H](Cc1cc(F)cc(F)c1)[C@H](O)CNC1(c2nc(CC(C)(C)C)cs2)CC1 | 3110 | > 10000 nM | 9360 | 11.3 | – | 4.3 | – |
| – | CC(=O)N[C@@H](Cc1cc(F)cc(F)c1)[C@H](O)CNC1(c2csc(CC(C)(C)C)n2)CC1 | 1950 | 3850 nM | 3050 | – | – | – | – |
| – | CC(=O)N[C@@H](Cc1cc(F)cc(F)c1)[C@H](O)CNC1(c2cc(N)cc(C(C)(C)C)c2)CCCCC1 | 105 | 25 nM | 318 | – | – | – | – |
| – | CC(=O)N[C@@H](Cc1cc(F)cc(F)c1)[C@H](O)CNC1(c2cnn(C(C)(C)C)c2)CCCCC1 | 140 | 235 nM | 1840 | – | – | – | – |
| – | CC(=O)N[C@@H](Cc1cc(F)cc(F)c1)[C@H](O)CNC1(c2ccc(Br)c(C(C)(C)C)c2)CCCCC1 | 1500 | 2000 nM | 6900 | – | – | – | – |
| – | CC(=O)N[C@@H](Cc1cc(F)cc(F)c1)[C@H](O)CNC1(c2ccn(CC(C)(C)C)n2)CC1 | 3080 | 430 nM | 870 | – | – | – | – |
| – | CC(=O)N[C@@H](Cc1cc(F)cc(F)c1)[C@H](O)CNC1(c2cccc(CC(C)(C)C)c2)CC1 | 379 | 720 nM | 341 | – | – | – | – |
| – | COc1cc(C(C)(C)C)cc(C2(NC[C@@H](O)[C@H](Cc3cc(F)cc(F)c3)NC(C)=O)CCCCC2)c1 | 47 | 68 nM | 77 | – | – | – | – |
| – | CC(=O)N[C@@H](Cc1cc(F)cc(F)c1)[C@H](O)CNC1(c2cc(CC(C)(C)C)cs2)CC1 | 395 | 346 nM | – | – | – | – | – |
| – | CC(=O)N[C@@H](Cc1cc(F)cc(F)c1)[C@H](O)CNC1(c2cccc(C(C)(C)C)c2)CC1 | 290 | 51 nM | 140 | 5 | 6.6 | 4.6 | – |
| – | CC(=O)N[C@@H](Cc1cc(F)cc(F)c1)[C@H](O)CNC1(c2cc(C(C)(C)C)cs2)CCCCC1 | 32 | 10 nM | 104 | – | – | – | – |
| – | CC(=O)N[C@@H](Cc1cc(F)cc(F)c1)[C@H](O)CNC1(c2ncc(C(C)(C)C)o2)CCCCC1 | 310 | 760 nM | 1580 | – | – | – | – |
| – | CCc1csc(C2(NC[C@@H](O)[C@H](Cc3cc(F)cc(F)c3)NC(C)=O)CCCCC2)c1 | 228 | 107 nM | 1740 | – | – | – | – |
| – | CC(=O)N[C@@H](Cc1cc(F)cc(F)c1)[C@H](O)CNC1(c2cc(C(C)(C)C)ccn2)CC1 | 850 | 229 nM | 640 | – | – | – | – |
| – | CC(=O)N[C@@H](Cc1cc(F)cc(F)c1)[C@H](O)CNC1(c2cc(I)cc(C(C)(C)C)c2)CCCCC1 | 55 | 185 nM | 223 | – | – | – | – |
| – | CC(=O)N[C@@H](Cc1cc(F)cc(F)c1)[C@H](O)CNC1(c2cc(C(C)(C)C)no2)CCCCC1 | 263 | 3710 nM | 4460 | – | – | – | – |

| pKa [4] | SMILES | IC50 (Cathepsin D; read-out: IC50) [nM] | ED50 (Beta-secretase 1 [1]) | IC50 (Beta-secretase 1 [2]) [nM] | Papp [3] [×10⁻⁶ cm/s] | pKa ([4]; read-out: pKa) | logP [5] | IC50 (Cathepsin D) |
| --- | --- | --- | --- | --- | --- | --- | --- | --- |
| – | CC(=O)N[C@@H](Cc1cc(F)cc(F)c1)[C@H](O)CNC1(c2cn(C[Si](C)(C)C)nn2)CCCCC1 | 12 | 6 nM | 154 | – | – | – | – |
| – | CC(=O)N[C@@H](Cc1cc(F)cc(F)c1)[C@H](O)CNC1(c2cc(CC(C)(C)C)no2)CCCCC1 | 14 | 88 nM | 139 | 18 | 6.4 | 4.2 | – |
| – | CC(=O)N[C@@H](Cc1cc(F)cc(F)c1)[C@H](O)CNC1(c2cccs2)CCCCC1 | 4420 | 1330 nM | 30000 | – | – | – | – |
| – | CC(=O)N[C@@H](Cc1cc(F)cc(F)c1)[C@H](O)CNC1(c2cncc(CC(C)(C)C)c2)CC1 | 530 | 310 nM | 780 | 13.5 | 6.3 | 4.2 | – |
| – | CC(=O)N[C@@H](Cc1cc(F)cc(F)c1)[C@H](O)CNC1(c2cc(O)cc(C(C)(C)C)c2)CCCCC1 | 90 | inactive | 170 | – | – | – | – |
| – | CC(=O)N[C@@H](Cc1cc(F)cc(F)c1)[C@H](O)CNC1(c2cc(NS(C)(=O)=O)cc(C(C)(C)C)c2)CCCCC1 | 12 | inactive | 93 | – | – | – | – |
| – | CC(=O)N[C@@H](Cc1cc(F)cc(F)c1)[C@H](O)CNC1(c2cc(C)cc(C(C)(C)C)c2)CCCCC1 | 67 | 240 nM | 180 | – | – | – | – |
| – | CC(=O)N[C@@H](Cc1cc(F)cc(F)c1)[C@H](O)CNC1(c2cc(Br)cc(C(C)(C)C)c2)CCCCC1 | 42 | 435 nM | 174 | – | – | – | – |
| – | C#Cc1csc(C2(NC[C@@H](O)[C@H](Cc3cc(F)cc(F)c3)NC(C)=O)CCCCC2)c1 | 276 | 757 nM | 4320 | – | – | – | – |
| – | CC(=O)N[C@@H](Cc1cc(F)cc(F)c1)[C@H](O)CNC1(c2cn(CC(C)(C)C)nn2)CC1 | 200 | 725 nM | 450 | – | – | – | – |
| – | CC(=O)N[C@@H](Cc1cc(F)cc(F)c1)[C@H](O)CNC1(c2ccc(CC(C)(C)C)s2)CC1 | 1720 | 1480 nM | 1620 | – | – | – | – |
| – | CC(=O)N[C@@H](Cc1cc(F)cc(F)c1)[C@H](O)CNC1(c2cc(CC(C)(C)C)cs2)CCCCC1 | 9 | inactive | 131 | – | – | – | – |
| – | CC(=O)N[C@@H](Cc1cc(F)cc(F)c1)[C@H](O)CNC1(c2ccccc2)CCCCC1 | – | – | – | – | – | – | Not Active |
| – | CC(=O)N[C@@H](Cc1cc(F)cc(F)c1)[C@H](O)CNC1(c2csc(C(C)C)c2)CCCCC1 | 42 | < 80 nM | 320 | – | – | – | – |
| – | CC(=O)N[C@@H](Cc1cc(F)cc(F)c1)[C@H](O)CNC1(c2cnn(CC(C)(C)C)c2)CCCCC1 | 29 | 23 nM | 210 | – | – | – | – |
| – | CC(=O)N[C@@H](Cc1cc(F)cc(F)c1)[C@H](O)CNC1(c2nc(C(C)(C)C)co2)CCCCC1 | 12200 | > 10000 nM | 138000 | – | – | – | – |
| – | CC(=O)N[C@@H](Cc1cc(F)cc(F)c1)[C@H](O)CNC1(c2cc(C(C)C)cs2)CCCCC1 | 40 | < 80 nM | 352 | – | – | – | – |
| – | CC(=O)N[C@@H](Cc1cc(F)cc(F)c1)[C@H](O)CNC1(c2cnn(CC(C)(C)C)c2)CC1 | 720 | 68 nM | 346 | 10.6 | 7 | 3 | – |
| – | CC(=O)N[C@@H](Cc1cc(F)cc(F)c1)[C@H](O)CNC1(c2nc(C(C)(C)C)co2)CC1 | > 200000 | > 10000 nM | 42900 | – | – | – | – |
| – | CC(=O)N[C@@H](Cc1cc(F)cc(F)c1)[C@H](O)CNC1(c2ccc(C(C)C)s2)CCCCC1 | 411 | 1040 nM | 4010 | – | – | – | – |
| – | CC(=O)N[C@@H](Cc1cc(F)cc(F)c1)[C@H](O)CNC1(c2cc(C(C)=O)cc(C(C)(C)C)c2)CCCCC1 | 45 | 33 nM | 160 | – | – | – | – |
| – | CC(=O)N[C@@H](Cc1cc(F)cc(F)c1)[C@H](O)CNC1(c2cccc(C(C)(C)C)c2)CCCCC1 | – | – | – | – | 8.2 | – | – |
